These compounds were tested against T1, OR8D1 (Homo sapiens) (UniProt Q8WZ84). Settings: stereoisomer not certain.
T1 sequence (whole entry): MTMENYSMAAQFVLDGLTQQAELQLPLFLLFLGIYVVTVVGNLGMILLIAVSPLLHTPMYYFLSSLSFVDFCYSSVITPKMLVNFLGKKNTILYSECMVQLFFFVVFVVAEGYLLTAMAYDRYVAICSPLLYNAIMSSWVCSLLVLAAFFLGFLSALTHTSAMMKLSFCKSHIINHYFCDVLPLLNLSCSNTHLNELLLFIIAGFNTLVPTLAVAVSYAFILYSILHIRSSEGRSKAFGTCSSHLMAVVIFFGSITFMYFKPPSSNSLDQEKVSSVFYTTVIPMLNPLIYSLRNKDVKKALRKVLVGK
How it was run: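 Transient luciferase assays in mammalian cell lines were common, though methods varied by source. The values come from published papers and their supplementary material, with extra details from the original authors when needed. Responsive refers to a measured signal the original authors judged statistically different from baseline, and non-responsive (inactive) to the remainder.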
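Further: active if original authors judged signal statistically different from baseline.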

Odorant receptor agonist call, inactive:
CC=CC(=O)C(C)CC (configuration not stated)
CC=CC(=O)C1=C(C)CCCC1(C)C
CCC(C)c1nccnc1OC (configuration not stated)
CCCCCCCCC=CC=O
CSSc1ccoc1C
CC(=O)O
CC(=O)OCCC(C)C
CCOC(=O)CC(C)C
COC1=C(C)OC(C)C1=O (configuration not stated)
COCCC(C)(C)S
COc1cccc(OC)c1O
CCCC(=O)C(C)CC (configuration not stated)
CCCCC(=O)OCC
CCCCCC=O
CCCCCCCCC1CCC(=O)O1 (configuration not stated)
CC(=O)C1=NCCS1
CCC=CCCOC(C)=O
CCCCCC(C)O (configuration not stated)
CSCCCO
C=Cc1ccc(O)c(OC)c1
CCc1ncc(C)nc1CC
CCOC(=O)CCSC
CCCSSSCCC
CCC=CCCC=O
CCOC(=O)C(C)CC (configuration not stated)
CCCCC(CC)CCC(=O)O (configuration not stated)
CCCCCCCC1CCCC(=O)O1 (configuration not stated)
CSC
CCCCCCCCCC(=O)OCC
SCCc1ccccc1
CCCCCCC=CC=O
CC(=O)c1cnccn1
CC(C)CCCCCCCCCCC=O
C=C1CCC2CC1C2(C)C (configuration not stated)
CCOC(=O)c1ccccc1
COC(=O)C=Cc1ccccc1
CCC(=O)C1=NCCC1

From the M2OR odorant receptor database
